Measurements taken from ChEMBL document CHEMBL3871280, “Bis(N-amidinohydrazones) and N-(amidino)-N'-aryl-bishydrazones: New classes of antibacterial/antifungal agents” (Bioorg Med Chem, 2017).
In brackets after ≈: the same amount, converted by molar mass.

Legend:
Bacillus subtilis = assay: Antibacterial activity against Bacillus subtilis 168; assay type: functional; settings: subsp. subtilis str. 168
[1] = Antifungal activity against fluconazole/itraconazole/voriconazole-resistant Candida albicans ATCC 90819; assay type: functional
[2] = Cytotoxicity against human A549 cells assessed as reduction in cell survival; assay type: toxicity, cell-based
[3] = Antibacterial activity against Salmonella enterica ATCC 14028; assay type: functional
Staphylococcus aureus = assay: Antibacterial activity against methicillin-resistant Staphylococcus aureus; assay type: functional
Method in brief: (§1)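 Values were set in μM and converted to μg/mL for presentation. Amikacin, ampicillin and ofloxacin served as positive controls.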

Acinetobacter baumannii = assay: Antibacterial activity against Acinetobacter baumannii ATCC 19606; assay type: functional
[4] = Cytotoxicity against human BEAS2B cells assessed as reduction in cell survival; assay type: toxicity, cell-based; settings: beas-2b
[5] = Antifungal activity against fluconazole/itraconazole/voriconazole-resistant Candida albicans ATCC 1237; assay type: functional
Candida albicans = assay: Antifungal activity against Candida albicans ATCC 1003; assay type: functional
[6] = Antifungal activity against fluconazole/itraconazole/voriconazole-resistant Candida albicans ATCC 64124; assay type: functional
[7] = Antifungal activity against fluconazole/itraconazole/voriconazole-resistant Candida albicans ATCC 10231; assay type: functional
Klebsiella pneumoniae = assay: Antibacterial activity against Klebsiella pneumoniae ATCC 27736; assay type: functional
[8] = Antifungal activity against fluconazole/itraconazole/voriconazole-susceptible Candida albicans ATCC 2876; assay type: functional
Enterobacter cloacae = assay: Antibacterial activity against Enterobacter cloacae ATCC 13047; assay type: functional; settings: subsp. cloacae ATCC 13047
Escherichia coli = assay: Antibacterial activity against Escherichia coli MC1061; assay type: functional; method in brief: as §1
[9] = system: Mycolicibacterium smegmatis; assay: Antimycobacterial activity against Mycobacterium smegmatis MC2 155; assay type: functional; settings: str. MC2 155; method in brief: as §1
Listeria monocytogenes = assay: Antibacterial activity against Listeria monocytogenes ATCC 19115; assay type: functional
Enterococcus = assay: Antibacterial activity against vancomycin-resistant Enterococcus; assay type: functional; method in brief: as §1
[10] = Antifungal activity against fluconazole/itraconazole/voriconazole-susceptible Candida albicans ATCC 2310; assay type: functional
Pseudomonas aeruginosa = assay: Antibacterial activity against Pseudomonas aeruginosa ATCC 27853; assay type: functional

SMILES	MIC (Bacillus subtilis) [µM]	MIC [1] [µM]	IC50 [2] [µg/mL]	MIC [3] [µM]	MIC (Staphylococcus aureus) [µM]	MIC (Acinetobacter baumannii) [µM]	IC50 [4] [µg/mL]	MIC [5] [µM]	MIC (Candida albicans) [µM]	MIC [6] [µM]	MIC [7] [µM]	MIC (Klebsiella pneumoniae) [µM]	MIC [8] [µM]	MIC (Enterobacter cloacae) [µM]	MIC (Escherichia coli) [µM]	MIC [9] [µM]	MIC (Listeria monocytogenes) [µM]	MIC (Enterococcus) [µM]	MIC [10] [µM]	MIC (Pseudomonas aeruginosa) [µM]
Cl.Cl.N=C(N)N/N=C/c1ccc(-c2ccc(/C=N/NC(=N)N)cc2)cc1	> 500	> 79.2	6.6	> 500	3.9	> 500	3	39.5	19.7	> 79.2	39.5	> 500	19.7	> 500	> 500	> 500	1	2	> 79.2	> 500
Cl.N=C(N)N/N=C/c1ccc(-c2ccc(/C=N/Nc3ccc(F)cc3F)cc2)cc1	> 500	18.2	4.8	> 500	3.9	> 500	5.8	9.1	4.5	9.1	2.3	> 500	9.1	> 500	> 500	2 to 3.9	2 to 3.9	3.9	9.1	> 500
C/C(=N\NC(=N)N)c1ccc(-c2ccc(/C(C)=N/NC(=N)N)cc2)cc1.Cl.Cl	> 500	9.2	6.3	> 500	> 500	> 500	1.7	> 73.9	18.4	4.7	4.7 to 9.2	15.6	4.7	125	62.5	> 500	> 500	> 500	9.2	2
Cl.Cl.N=C(N)N/N=C/c1ccc(-c2cccc(/C=N/NC(=N)N)c2)cc1	> 500	9.9	13.9	> 500	3.9	> 500	5.7	9.9	9.9	9.9	9.9	> 500	9.9	> 500	> 500	1	1	3.9	9.9	> 500
C/C(=N\NC(=N)N)c1ccc(Oc2ccc(/C(C)=N/NC(=N)N)cc2)cc1.Cl.Cl	125	17.8	3.9	125	125	62.5	2.9	17.8	17.8	17.8	17.8	62.5	8.9	250	125	125 to 250	62.5	3.9	17.8	62.5
NCC[C@H](O)C(=O)N[C@@H]1C[C@H](N)[C@@H](O[C@H]2O[C@H](CN)[C@@H](O)[C@H](O)[C@H]2O)[C@H](O)[C@H]1O[C@H]1O[C@H](CO)[C@@H](O)[C@H](N)[C@H]1O [AMIKACIN]	3.9 to 15.6 (≈ 2.28 to 9.14 µg/mL)	–	–	3.9 to 7.8 (≈ 2.28 to 4.57 µg/mL)	31.3 (≈ 18.3 µg/mL)	31.3 (≈ 18.3 µg/mL)	–	–	–	–	–	31.3 (≈ 18.3 µg/mL)	–	62.5 (≈ 36.6 µg/mL)	31.3 (≈ 18.3 µg/mL)	15.6 (≈ 9.14 µg/mL)	3.9 (≈ 2.28 µg/mL)	125 (≈ 73.2 µg/mL)	–	62.5 (≈ 36.6 µg/mL)
C/C(=N\NC(=N)N)c1cccc(/C(C)=N/NC(=N)N)c1.Cl.Cl	250	> 90.1	31.2	62.5 to 250	> 500	> 500	33	90.1	> 90.1	> 90.1	> 90.1	> 500	22.5	> 500	> 500	15.6	250	125	90.1	500
Cl.N#Cc1ccc(N/N=C/c2ccc(-c3ccc(/C=N/NC(=N)N)cc3)cc2)cc1	31.3	37.3	4.2	15.6	15.6	15.6 to 31.3	1.9	37.3	18.7	74.9	37.3	15.6 to 31.3	37.3	500	62.5 to 125	15.6 to 31.3	7.8	2 to 3.9	37.3	31.3 to 62.5
Cl.N=C(N)N/N=C/c1ccc(-c2ccc(/C=N/Nc3ccc(Cl)cc3)cc2)cc1	> 500	18.3	4.9	> 500	7.8	> 500	6	36.5	9.1	36.5	18.3	> 500	18.3	> 500	> 500	3.9	3.9	3.9	9.1	> 500
N=C(N)N/N=C/c1ccc(-c2ccc(/C=N/Nc3ccc(Cl)cc3Cl)cc2)cc1	> 500	67.8 (≈ 28.8 µg/mL)	–	> 500	7.8 (≈ 3.32 µg/mL)	> 500	–	33.8 (≈ 14.4 µg/mL)	16.8 (≈ 7.15 µg/mL)	67.8 (≈ 28.8 µg/mL)	16.8 (≈ 7.15 µg/mL)	> 500	33.8 (≈ 14.4 µg/mL)	> 500	> 500	3.9 (≈ 1.66 µg/mL)	7.8 (≈ 3.32 µg/mL)	7.8 (≈ 3.32 µg/mL)	16.8 (≈ 7.15 µg/mL)	> 500
C/C(=N\NC(=N)N)c1ccc(/C(C)=N/NC(=N)N)cc1	250 (≈ 68.6 µg/mL)	> 90.1	–	250 to 500 (≈ 68.6 to 137 µg/mL)	> 500	500 (≈ 137 µg/mL)	–	> 90.1	> 90.1	90.1 (≈ 24.7 µg/mL)	> 90.1	500 (≈ 137 µg/mL)	> 90.1	> 500	> 500	> 500	250 (≈ 68.6 µg/mL)	125 (≈ 34.3 µg/mL)	> 90.1	250 (≈ 68.6 µg/mL)
Cl.N=C(N)N/N=C/c1ccc(-c2ccc(/C=N/Nc3ccccc3Br)cc2)cc1	> 500	8.3	6.7	> 500	2	> 500	3.4	8.3	4.1	8.3	4.1	> 500	8.3	> 500	> 500	3.9	2	2	8.3	> 500
CC1(C)S[C@@H]2[C@H](NC(=O)[C@H](N)c3ccccc3)C(=O)N2[C@H]1C(=O)O [AMPICILLIN]	> 250	–	–	250 (≈ 87.4 µg/mL)	250 (≈ 87.4 µg/mL)	> 250	–	–	–	–	–	> 250	–	> 250	> 250	> 250	250 (≈ 87.4 µg/mL)	250 (≈ 87.4 µg/mL)	–	> 250
C/C(=N\NC(=N)N)c1ccc(-c2ccc(/C(C)=N/Nc3ccccc3Cl)cc2)cc1	62.5 to 125 (≈ 26.2 to 52.4 µg/mL)	34.3 (≈ 14.4 µg/mL)	–	62.5 to 125 (≈ 26.2 to 52.4 µg/mL)	125 (≈ 52.4 µg/mL)	62.5 (≈ 26.2 µg/mL)	–	34.3 (≈ 14.4 µg/mL)	34.3 (≈ 14.4 µg/mL)	68.7 (≈ 28.8 µg/mL)	34.3 (≈ 14.4 µg/mL)	62.5 to 125 (≈ 26.2 to 52.4 µg/mL)	34.3 (≈ 14.4 µg/mL)	500 (≈ 209 µg/mL)	500 (≈ 209 µg/mL)	500 (≈ 209 µg/mL)	62.5 to 125 (≈ 26.2 to 52.4 µg/mL)	3.9 (≈ 1.63 µg/mL)	34.3 (≈ 14.4 µg/mL)	500 (≈ 209 µg/mL)
C/C(=N\NC(=N)N)c1ccc(Cc2ccc(/C(C)=N/NC(=N)N)cc2)cc1.Cl.Cl	> 500	17.8	4.3	> 500	3.9	> 500	2.9	17.8	17.8	17.8	17.8	> 500	8.9	> 500	> 500	2	3.9	2	17.8	> 500
CC1COc2c(N3CCN(C)CC3)c(F)cc3c(=O)c(C(=O)O)cn1c23 (stereo not given) [OFLOXACIN]	≤ 0.5	–	–	15.6 to 31.3 (≈ 5.64 to 11.3 µg/mL)	1 (≈ 0.361 µg/mL)	≤ 0.5	–	–	–	–	–	15.6 to 31.3 (≈ 5.64 to 11.3 µg/mL)	–	≤ 0.5	3.9 to 7.8 (≈ 1.41 to 2.82 µg/mL)	15.6 (≈ 5.64 µg/mL)	1 (≈ 0.361 µg/mL)	7.8 (≈ 2.82 µg/mL)	–	3.9 (≈ 1.41 µg/mL)
C[C@@H]1[C@H](O)[C@@H](C)/C=C/C=C/C=C/C=C/C=C/C=C/C=C/[C@H](O[C@@H]2O[C@H](C)[C@@H](O)[C@H](N)[C@@H]2O)C[C@@H]2O[C@](O)(C[C@@H](O)C[C@@H](O)[C@H](O)CC[C@@H](O)C[C@@H](O)CC(=O)O[C@H]1C)C[C@H](O)[C@H]2C(=O)O [AMPHOTERICIN B]	–	–	18.2 (≈ 19.7 µM)	–	–	–	17.7 (≈ 19.2 µM)	–	–	2.1 to 4.2 (≈ 1.94 to 3.88 µg/mL)	–	–	–	–	–	–	–	–	–	–
